Assay results: ChEMBL document CHEMBL1158394, “Diversity-oriented synthesis of furo[3,2-f]chromanes with antimycobacterial activity” (Eur J Med Chem, 2009)
Values after ≈ are worked out from the molar mass of the structure shown.

What follows are compounds tested on Mycobacterium tuberculosis variant bovis BCG (assay: Antimycobacterial activity against Mycobacterium bovis BCG Pasteur after 6 days by microdilution resazurin assay). Settings: 144 h.
Format: functional
Summary of the method: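 Microdilution resazurin assay with M. bovis BCG inoculum grown in Dubos medium with 10% ADC. Drugs (DMSO stocks of 50 mg/mL) are twofold serially diluted in 96-well plates, with DMSO and isoniazid controls, then incubated at 37 °C. Resazurin (0.01% w/v) is added and incubation continues 24 h. MIC95 is the amount giving >95% growth inhibition, in µg/mL. Duplicate runs in two independent experiments.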

Row | Compound | MIC95 [µg/mL]
1 | Cc1c(-c2ccncc2)oc2ccc3c(c12)C=CC(C)(C)O3 | 6.2 (≈ 21.3 µM)
2 | CC1(C)C=Cc2c(ccc3oc(-c4ccncc4)cc23)O1 | 6.2 (≈ 22.4 µM)
3 | Cc1c2c(c3cc(/C=C/c4cccnc4)oc3c1C)CCC(C)(C)O2 | 6.2 (≈ 18.6 µM)
4 | Cc1c2c(c3cc(-c4ccncc4)oc3c1C)CCC(C)(C)O2 | 3.1 (≈ 10.1 µM)
5 | CC1(C)CCc2c(ccc3oc(-c4cccnc4)c(CCCO)c23)O1 | 6.2 (≈ 18.4 µM)
6 | Cc1c2c(c3cc(-c4cnccn4)oc3c1C)CCC(C)(C)O2 | 25 (≈ 81.1 µM)
7 | Cc1c2c(c3cc(-c4cccnc4)oc3c1C)CCC(C)(C)O2 | 3.1 (≈ 10.1 µM)
8 | Cc1c2c(c3cc(Cc4ccc(Cl)cc4)oc3c1C)CCC(C)(C)O2 | > 100
9 | Cc1c2c(c3cc(Cc4cccs4)oc3c1C)CCC(C)(C)O2 | > 100
10 | Cc1c2c(c3cc(-c4ccc(NCCCN(C)C)nc4)oc3c1C)CCC(C)(C)O2 | 6.2 (≈ 15.2 µM)
11 | Cc1c2c(c3cc(-c4ccc(Cl)nc4)oc3c1C)CCC(C)(C)O2 | > 100
12 | CC(=O)OCc1cc2c3c(c(C)c(C)c2o1)OC(C)(C)CC3 | > 100
13 | Cc1c2c(c3cc(CCC(=O)N4CCOCC4)oc3c1C)CCC(C)(C)O2 | > 100
14 | Cc1c2c(c3cc(Cc4cccnc4)oc3c1C)CCC(C)(C)O2 | 6.2 (≈ 19.3 µM)
15 | Cc1c2c(c3cc(CCc4cccnc4)oc3c1C)CCC(C)(C)O2 | 3.1 (≈ 9.24 µM)
16 | CC1(C)CCc2c(ccc3oc(-c4ccncc4)c(CCCO)c23)O1 | 12.5 (≈ 37 µM)
17 | Cc1c2c(c3cc(-c4ccccn4)oc3c1C)CCC(C)(C)O2 | > 100
18 | Cc1c2c(c3cc(-c4ccc[n+]([O-])c4)oc3c1C)CCC(C)(C)O2 | 12.5 (≈ 38.7 µM)
19 | Cc1c2c(c3cc(-c4ccc(-c5nn[nH]n5)nc4)oc3c1C)CCC(C)(C)O2 | 25 (≈ 66.6 µM)
20 | Cc1c2c(c3cc(-c4cccs4)oc3c1C)CCC(C)(C)O2 | > 100
21 | COC(=N)c1ccc(-c2cc3c4c(c(C)c(C)c3o2)OC(C)(C)CC4)cn1 | 6.2 (≈ 17 µM)
22 | NNC(=O)c1ccncc1 [ISONIAZID] | 0.4 (≈ 2.92 µM)
